Measurements as given in ChEMBL document CHEMBL1629417, “Benzophenones and biflavonoids from Rheedia edulis” (J Nat Prod, 2010).

What was measured:
[1] = Antioxidant activity assessed as ABTS radical scavenging activity; format: functional
Procedure, shortened: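 Based on the Re et al. ABTS radical cation decolorization method, with modifications. Trolox and gallic acid serve as reference antioxidants. Percent inhibition of ABTS is calculated as in the DPPH assay, relative to DMSO-treated controls, and IC50 values are derived from it.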

[2] = tested on: Radical scavenging activity; assay: Antioxidant activity assessed as DPPH radical scavenging activity; format: functional
Procedure, shortened: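 Follows a previously described method. Trolox and gallic acid serve as reference antioxidants. Scavenging is expressed as percent inhibition of DPPH relative to DMSO-treated controls, and IC50 values are derived from it.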

IC50 [1] [µM]	IC50 [2] [µM]	SMILES
48.4	70.8	Cc1c(C)c2c(c(C)c1O)CCC(C)(C(=O)O)O2 (stereo unspecified) [TROLOX]
287	766	CC(C)=CC[C@H]1C[C@]2(CC=C(C)C)C(=O)[C@@](CC=C(C)C)(C(=O)C(C(=O)c3ccccc3)=C2O)C1(C)C [6-EPI-CLUSIANONE]

SMILES	IC50 [1] [µM]	IC50 [2] [µM]
O=C(O)c1cc(O)c(O)c(O)c1 [GALLIC ACID]	19.8	33.9
